Measurements of several laboratories.
Lines come from different studies, so protocols differ.
Organism: Enterococcus faecium

CC(=O)OCc1cccc(-n2c(/C=C/c3ccc(C#N)cc3)nc3ccccc3c2=O)c1 — MIC (microbial growth; broth dilution; NCTC7171): > 128 µg/mL
CC1CCN(CCCN2/C(=C/c3cc[n+](C)c4ccccc34)Sc3ccccc32)CC1.[I-] — MBC (microbial killing; ATCC700221): 128 µg/mL
CNC(=O)c1cc(Oc2ccc(NC(=O)Nc3ccc(Cl)c(C(F)(F)F)c3)cc2)ccn1 — MIC (microbial growth): > 100 µM
O=C(O)CCc1ccc(Oc2ccc(-c3noc(-c4ccc(O)cc4)n3)cc2)cc1 — MIC (microbial growth; broth dilution; 24 h): > 32 µg/mL
O=C(N[C@H](CO)[C@H](O)c1ccc([N+](=O)[O-])cc1)C(Cl)Cl — MIC (microbial growth; broth dilution; VRE): 3.9 µg/mL
Cc1cc(/C=C2\Sc3ccccc3N2CCCN2CCC(C)CC2)c2ccccc2[n+]1C.[I-] — MBC (microbial killing; ATCC700221): > 64 µg/mL
O=C(Nc1ccc2c(c1)OC(F)(F)O2)Nc1ccc(Cl)c(C(F)(F)F)c1 — MIC (microbial growth): 1 µM
O=c1c2cnccc2nc(/C=C/c2ccc(Cl)cc2)n1-c1cccc(O)c1 — MIC (microbial growth; broth dilution; NCTC7171): > 128 µg/mL
CN(C)CCc1ccc(Oc2ccc(-c3noc(-c4ccc(O)cc4)n3)cc2)cc1 — MIC (microbial growth; broth dilution; 24 h): 4 µg/mL
O=C(O)c1cccc(-n2c(/C=C/c3ccc(F)c(Cl)c3)nc3ccccc3c2=O)c1 — MIC (microbial growth; broth dilution; NCTC7171): > 128 µg/mL
O=C(O)COc1ccc(Oc2ccc(-c3noc(-c4ccc(O)cc4)n3)cc2)cc1 — MIC (microbial growth; broth dilution; 24 h): > 32 µg/mL
